From ChEMBL document CHEMBL1125553, “Bioisosteric replacement of the alpha-amino carboxylic acid functionality in 2-amino-5-phosphonopentanoic acid yields unique 3,4-diamino-3-cyclobutene-1,2-dione containing NMDA antagonists” (J Med Chem, 1992) come the findings set out here.

In data set [1] the target is Glutamate receptor ionotropic, kainate. Put plainly: Compound was tested or its affinity against ionotropic glutamate receptor ionotropic kainate in rats.
Data set [2] deals with T1, Glutamate receptor ionotropic, AMPA (Rattus norvegicus, UniProt P19490+P19491+P19492+P19493). Put plainly: The compound was tested for its affinity against AMPA receptor in rats.
The target in data set [3] is T2, Glutamate NMDA receptor (Rattus norvegicus) (UniProt P35439+Q00959+Q00960+Q00961+Q62645+Q8VHN2+Q9R1M7). Put plainly: The compound was tested for the inhibition of N-methyl-D-aspartate glutamate receptor in rats using [3H]-CPP as uM. The note with it: concentration not given here. The gist of the method:
(§1)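 Rat brain crude synaptic membranes, Triton X-100 treated, frozen at -70 °C, thawed, washed once, resuspended in Tris HCl buffer at 0.3–0.5 mg protein/mL (Lowry). NMDA receptor affinity measured by displacement of [3H]CPP binding.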

For data set [4], the target named is Glutamate NMDA receptor. Briefly: Inhibition of [3H]CPP binding to rat N-methyl-D-aspartate glutamate receptor. It is filed as protein-complex assay. The method, boiled down:
(§2)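 Rat brain crude synaptic membranes treated with 0.04% Triton X-100 and stored frozen at -70 °C. Before use they were thawed, washed once in Tris HCl buffer and resuspended at 0.3–0.5 mg protein/mL (Lowry). NMDA receptor affinity was measured as displacement of [3H]CPP binding to these membranes.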

The species entered for data set [5] is Mus musculus. Briefly: (§3) Effective dose against NMDA-induced lethality in male Swiss-albino mice. It is filed as ADME, organism-based. The note with it: in vivo.
Data set [6] concerns the target Glutamate NMDA receptor. Put plainly: The compound was tested for its affinity against N-methyl-D-aspartate glutamate receptor in rats using [3H]CPP as radioligand. The gist of the method: as §2
The species named for data set [7] is Mus musculus. The description is as §3. The data set is classed as functional.
Data set [8] concerns the target Glutamate NMDA receptor. Briefly: Compound tested for affinity towards N-methyl-D-aspartate glutamate receptor by measuring their ability to displace [3H]TCP from rat brain.
Data set [9] concerns the target T2, Glutamate NMDA receptor (Rattus norvegicus). Put plainly: The compound was tested for the inhibition of N-methyl-D-aspartate glutamate receptor in rats using [3H]CPP as uM. The note with it: concentration not given here. The method, boiled down: as §1
For data set [10] the target is unchanged. Briefly: The compound was tested for its affinity against N-methyl-D-aspartate glutamate receptor in rats using [3H]CPP as uM. The note with it: concentration not given here. The gist of the method: as §1
Data set [11] deals with T1, Glutamate receptor ionotropic, AMPA. Put plainly: Compound was tested or its affinity against AMPA receptor in rats.
The next data set is filed under the species Rattus norvegicus. Put plainly: Ability to displace [3H]TCP from rat brain. The data set is classed as functional.
The species entered for data set [12] is Mus musculus. Briefly: Effective dose against NMDA-induced lethality in male Swiss-albino mice was determined at a concentration of 50 uM. It is filed as organism-based. The note with it: in vivo.

In general, IC50 refers to the concentration that inhibits the measured activity by half. The low end stands for inhibition by little substance, the high end for a need for much substance. A word on the inhibition: it is the relative decrease from the control value, in per cent. Low values mean a response near the control, high ones a response far below the control. By ED50 is commonly meant the dose that gives a 50% effect, or the effect in half of the subjects. Low readings indicate greater potency, high ones weaker potency. In general, Inhibition refers to the relative decrease from the control value, in per cent.

Turning to `Nc1c(N(CC(=O)O)Cc2ccccc2)c(=O)c1=O`, the half-maximal inhibitory concentration (IC50) in data set [1] and in [2] was more than 100 µM in each case. The inhibition in data set [3] turned out to be 50%.
In the case of `N[C@@H](Cn1oc(=O)[nH]c1=O)C(=O)O` [QUISQUALATE], the concentration for half-maximal inhibition (IC50) on Glutamate NMDA receptor [4] was more than 100 µM.
For `Nc1c(NCP(=O)(O)O)c(=O)c1=O`, the ED50 in the data set listed under Mus musculus [5] is more than 100 mg/kg. Besides, the IC50 at Glutamate NMDA receptor [6] is more than 10 µM.
`C/N=c1\c(O)c(O)\c1=N/CCC(=O)O`: the half-inhibitory concentration (IC50) at Glutamate NMDA receptor [4] worked out at 20 µM.
At Glutamate NMDA receptor [4], `NC(CCCCCP(=O)(O)O)C(=O)O` (stereo not drawn) [AP-7] had a half-maximal inhibitory concentration (IC50) of 0.39 µM. This compound also yielded an ED50 in the data set filed under Mus musculus [7] of 38 mg/kg.
`Nc1c(NCCP(=O)(O)O)c(=O)c1=O` returned a median effective dose (ED50) in the data set listed under Mus musculus [5] of 29 mg/kg. Also, the 50% inhibitory concentration (IC50) at Glutamate NMDA receptor [6] is 0.47 µM.
As to `Nc1c(NCC(=O)O)c(=O)c1=O`, the IC50 in data set [1] and in data set [2] was more than 100 µM each time.
Consider `CCOC(=O)C/N=c1\c(O)c(O)c1=N`, for which the IC50 on Glutamate NMDA receptor [4] came out at 190 µM.
As for `Nc1c(NCCn2oc(=O)[nH]c2=O)c(=O)c1=O`, the concentration for half-maximal inhibition (IC50) in data set [1] was more than 100 µM; in data set [2] it was more than 100 µM; on Glutamate NMDA receptor [4] it was 5.2 µM.
`O=C(O)C1CN(CCCP(=O)(O)O)CCN1` (stereo not drawn): on Glutamate NMDA receptor [8], the IC50 stood at 45 µM.
Take `Nc1c(NCCCP(=O)(O)O)c(=O)c1=O`: the ED50 in the data set listed under Mus musculus [5] was more than 100 mg/kg. This compound also gave an IC50 on Glutamate NMDA receptor [6] of 2.6 µM.
Turning to `C=C(C)CN(CC(=O)O)c1c(N)c(=O)c1=O`, the IC50 in [1] and in [2] was more than 100 µM throughout. Further, in [9], the inhibition is 46%.
As for `O=C(O)CCNc1c(O)c(=O)/c1=N\Cc1ccccc1`, the IC50 at Glutamate NMDA receptor [4] was more than 100 µM.
`Nc1c(NCCCCP(=O)(O)O)c(=O)c1=O` came in with an ED50 in the data set listed under Mus musculus [5] of more than 30 mg/kg. The same compound came in with an inhibition in data set [10] of 68%.
Turning to `C=CCN(CC(=O)O)c1c(N)c(=O)c1=O`, the results for the IC50 (in [1]; on Glutamate NMDA receptor [4]; in data set [11]) were more than 100 µM, 10 µM and more than 100 µM, respectively.
Turning to `NS(=O)(=O)c1cccc2c1c([N+](=O)[O-])cc1nc(O)c(O)nc12` [NBQX], at Glutamate NMDA receptor [4], the half-inhibitory concentration (IC50) was more than 10 µM.
In the case of `Nc1c(NCCC(=O)O)c(=O)c1=O`, the IC50 in the data set filed under Rattus norvegicus amounted to 941 µM.
`CN(CCP(=O)(O)O)c1c(N)c(=O)c1=O`: the Inhibition in the data set listed under Mus musculus [12] came to 50%. On Glutamate NMDA receptor [6], this compound displayed an IC50 of 1 µM.
